# Test results reported in ChEMBL document CHEMBL1158042, “Carneic acids A and B, chemotaxonomically significant antimicrobial agents from the xylariaceous ascomycete Hypoxylon carneum” (2006).
# Starred links: 1 amine or outer side, 2 acyl side, 3 side chain; linkers in the order of their positions; H or OH if unused. Positions of bridges follow the written chain, without caps; N, C: chain ends. Non-standard residues stand in square brackets, D forms with d. Residues, ends and D or L forms follow the SMILES beside them. Chains are numbered I, II in the order given. Actinocin(1to9) = Cc1c2oc3c(C)ccc(C(=O)[*:2])c3nc-2c(C(=O)[*:1])c(N)c1=O; NMeV = CN[C@H](C(=O)O)C(C)C; Sar = CNCC(=O)O
# How the values were obtained:
# Format in all cases: functional
# Bacillus subtilis = experiment: Antimicrobial activity against Bacillus subtilis ATCC 6633 after 18 hrs; conditions: ATCC 6633, 18 h
# Outline: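 Serial broth dilution in microtiter wells. Compounds in MeOH were dispensed and the solvent evaporated in vacuo. Inoculum came from an overnight nutrient broth culture, adjusted to 10⁵ cells per mL, in NB medium. Incubation was 18 h. MIC was read as the minimal inhibitory concentration.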
# Yarrowia lipolytica = experiment: Antimicrobial activity against Yarrowia lipolytica HT20after 24 hrs
# Outline: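 Yeast tested by serial dilution in YMG medium. Compound films were left in wells after MeOH evaporation in vacuo. Inoculum came from an overnight YMG culture, adjusted to 10⁵ cells per mL. After 24 h incubation, the minimal inhibitory concentration was determined.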
# Mucor hiemalis = experiment: Antimicrobial activity against Mucor hiemalis DSM 63298 after 24 hrs; conditions: DSM 63298, 24 h
# Outline: (§1)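 Serial dilution in microtiter wells with YMG medium. Compounds in MeOH were dispensed and dried in vacuo. Spores were rinsed from well-grown 9-day-old YMG agar cultures with […], then adjusted to 10⁵ per mL. Concentrations ranged from 100 to 0.1 µg mL^-1 (eight levels). Incubation was 24 h. MIC was recorded.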
# Penicillium griseofulvum = experiment: Antimicrobial activity against Penicillium griseofulvum DSM 847 after 24 hrs; conditions: DSM 847, 24 h; outline: as §1
# Stachybotrys chartarum = experiment: Antimicrobial activity against Stachybotrys chartarum DSM 2144 after 24 hrs; conditions: DSM 2144, 24 h; outline: as §1
# Trichoderma harzianum = experiment: Antimicrobial activity against Trichoderma harzianum ATCC 64870 after 24 hrs; conditions: ATCC 64870, 24 h; outline: as §1
SMILES,MIC (Bacillus subtilis),MIC (Yarrowia lipolytica),MIC (Mucor hiemalis),MIC (Penicillium griseofulvum),MIC (Stachybotrys chartarum),MIC (Trichoderma harzianum)
CC1(C)S[C@@H]2[C@H](NC(=O)Cc3ccccc3)C(=O)N2[C@H]1C(=O)O [PENICILLIN G],3.12 µg/mL,> 100 µg/mL,> 100 µg/mL,> 100 µg/mL,> 100 µg/mL,> 100 µg/mL
CC1=C[C@@H]2[C@@H]([C@@H](/C=C/C=C/C(=O)O)[C@H]1/C(C)=C/CO)[C@H](C)CC[C@H]2O [CARNEIC ACID B],50 µg/mL,25 µg/mL,12.5 µg/mL,25 µg/mL,25 µg/mL,50 µg/mL
CC(=O)OC/C=C/C1=CC2=C(CO1)C(=O)[C@](C)(O)[C@H](OC(=O)c1c(C)cc(O)cc1O)C2 [RUBIGINOSIN A],50 µg/mL,100 µg/mL,25 µg/mL,> 100 µg/mL,100 µg/mL,> 100 µg/mL
Oc1cccc2c(-c3ccc(O)c4c(O)cccc34)ccc(O)c12,100 µg/mL,> 100 µg/mL,100 µg/mL,> 100 µg/mL,> 100 µg/mL,> 100 µg/mL
C/C=C(\C)[C@H]1C(C)=C[C@@H]2[C@@H]([C@H]1/C=C/C=C/C(=O)O)[C@H](C)CC[C@H]2O [CARNEIC ACID A],50 µg/mL,25 µg/mL,12.5 µg/mL,12 µg/mL,25 µg/mL,50 µg/mL
"Cc1c2oc3c(C)ccc(C(=O)N[C@@H]4C(=O)N[C@H](C(C)C)C(=O)N5CCC[C@H]5C(=O)N(C)CC(=O)N(C)[C@@H](C(C)C)C(=O)O[C@@H]4C)c3nc-2c(C(=O)N[C@@H]2C(=O)N[C@H](C(C)C)C(=O)N3CCC[C@H]3C(=O)N(C)CC(=O)N(C)[C@@H](C(C)C)C(=O)O[C@@H]2C)c(N)c1=O [DACTINOMYCIN] (I: T[dV]P[Sar][NMeV] / II: T[dV]P[Sar][NMeV]; ester I:1-I:C, II:1-II:C; linker I:N-II:N via Actinocin(1to9))",> 100 µg/mL,6.25 µg/mL,3.12 µg/mL,3.12 µg/mL,3.12 µg/mL,6.25 µg/mL
